Test results as given in ChEMBL document CHEMBL1136933 (J Med Chem, 2009).

Key:
[1] = molecular target: T1, Muscarinic acetylcholine receptor M1 (Rattus norvegicus) (UniProt P08482); experiment: Activation of rat muscarinic M1 receptor expressed in CHO cells co-expressing Gq protein assessed as potentiation of acetylcholine-induced intracellular Ca2+ mobilization at 30 uM relative to acetylcholine; type: functional, cell-based
T1 sequence (whole entry): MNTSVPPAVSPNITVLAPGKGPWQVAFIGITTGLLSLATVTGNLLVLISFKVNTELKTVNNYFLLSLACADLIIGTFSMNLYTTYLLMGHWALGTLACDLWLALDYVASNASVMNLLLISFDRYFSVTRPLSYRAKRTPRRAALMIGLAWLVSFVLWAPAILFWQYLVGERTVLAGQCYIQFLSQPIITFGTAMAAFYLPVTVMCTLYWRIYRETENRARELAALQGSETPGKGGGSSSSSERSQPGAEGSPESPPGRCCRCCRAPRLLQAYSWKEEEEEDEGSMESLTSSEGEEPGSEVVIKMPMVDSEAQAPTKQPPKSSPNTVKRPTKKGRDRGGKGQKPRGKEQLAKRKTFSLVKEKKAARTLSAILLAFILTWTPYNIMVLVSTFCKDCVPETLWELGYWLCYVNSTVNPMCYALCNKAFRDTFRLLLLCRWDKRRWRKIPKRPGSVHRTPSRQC

[2] = molecular target: T2, Muscarinic acetylcholine receptor M1 (Rattus norvegicus, UniProt P08482); experiment: Activation of rat muscarinic M1 receptor expressed in CHO cells co-expressing Gq protein assessed as potentiation of acetylcholine-induced intracellular Ca2+ mobilization; type: functional, cell-based
T2 sequence (P08482 whole entry): T1 sequence (whole entry)

[3] = molecular target: T3, Muscarinic acetylcholine receptor M5 (Homo sapiens, UniProt P08912); experiment: Activation of human muscarinic M5 receptor expressed in CHO cells coexpressing Gq protein assessed as potentiation of acetylcholine-induced intracellular Ca2+ mobilization; type: functional, cell-based
T3 sequence (P08912 whole entry): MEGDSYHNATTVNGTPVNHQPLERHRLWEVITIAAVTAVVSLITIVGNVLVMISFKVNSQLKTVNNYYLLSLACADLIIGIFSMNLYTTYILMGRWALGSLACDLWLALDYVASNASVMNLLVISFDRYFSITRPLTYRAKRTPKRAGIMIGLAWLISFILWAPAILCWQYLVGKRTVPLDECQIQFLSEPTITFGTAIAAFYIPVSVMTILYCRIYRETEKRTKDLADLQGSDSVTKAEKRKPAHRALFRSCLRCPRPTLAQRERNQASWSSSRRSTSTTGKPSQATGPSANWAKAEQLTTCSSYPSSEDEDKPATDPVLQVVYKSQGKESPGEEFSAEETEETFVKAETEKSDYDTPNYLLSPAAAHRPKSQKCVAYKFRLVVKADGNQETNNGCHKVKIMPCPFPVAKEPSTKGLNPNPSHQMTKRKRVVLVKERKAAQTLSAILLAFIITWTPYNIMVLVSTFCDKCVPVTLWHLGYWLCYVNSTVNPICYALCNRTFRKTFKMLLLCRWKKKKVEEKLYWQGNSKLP

[4] = molecular target: T4, Muscarinic acetylcholine receptor M5 (Homo sapiens) (UniProt P08912); experiment: Activation of human muscarinic M5 receptor expressed in CHO cells coexpressing Gq protein assessed as potentiation of acetylcholine-induced intracellular Ca2+ mobilization at 30 uM relative to acetylcholine; type: functional, cell-based
T4 sequence (whole entry): T3 sequence (P08912 whole entry)

[5] = molecular target: T5, Muscarinic acetylcholine receptor M4 (Rattus norvegicus, UniProt P08485); experiment: Activation of rat muscarinic M4 receptor expressed in CHO cells coexpressing chimeric Gqi5 protein assessed as potentiation of acetylcholine-induced intracellular Ca2+ mobilization; type: functional, cell-based
T5 sequence (P08485 whole entry): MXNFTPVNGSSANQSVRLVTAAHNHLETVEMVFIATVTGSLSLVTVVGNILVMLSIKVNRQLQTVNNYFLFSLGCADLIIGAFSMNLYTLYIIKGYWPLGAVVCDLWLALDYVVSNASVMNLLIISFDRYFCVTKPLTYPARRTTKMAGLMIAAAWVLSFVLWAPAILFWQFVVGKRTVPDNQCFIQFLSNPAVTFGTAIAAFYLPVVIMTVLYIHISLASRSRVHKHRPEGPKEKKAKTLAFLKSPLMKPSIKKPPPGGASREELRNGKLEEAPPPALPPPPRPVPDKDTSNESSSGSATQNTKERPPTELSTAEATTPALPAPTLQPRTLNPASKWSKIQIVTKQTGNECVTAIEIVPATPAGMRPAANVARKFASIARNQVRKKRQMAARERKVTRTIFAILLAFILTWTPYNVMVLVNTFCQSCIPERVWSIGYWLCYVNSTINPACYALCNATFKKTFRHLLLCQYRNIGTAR
How it was run: (§1)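 Calcium flux assay. Stable CHO lines were seeded at 5 × 10^4 cells/well (M1, M3, M5) or 6 × 10^4 cells/well (Gqi5 M2, M4) and grown overnight at 37 °C, 5% CO2. Cells were loaded 1 h at 37 °C with 2 µM Fluo-4 AM. […] At least three independent determinations, each in duplicate or more.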

[6] = molecular target: T6, Muscarinic acetylcholine receptor M2 (Rattus norvegicus) (UniProt P10980); experiment: Activation of rat muscarinic M2 receptor expressed in CHO cells coexpressing chimeric Gqi5 protein assessed as potentiation of acetylcholine-induced intracellular Ca2+ mobilization at 30 uM relative to acetylcholine; type: functional, cell-based
T6 sequence (whole entry): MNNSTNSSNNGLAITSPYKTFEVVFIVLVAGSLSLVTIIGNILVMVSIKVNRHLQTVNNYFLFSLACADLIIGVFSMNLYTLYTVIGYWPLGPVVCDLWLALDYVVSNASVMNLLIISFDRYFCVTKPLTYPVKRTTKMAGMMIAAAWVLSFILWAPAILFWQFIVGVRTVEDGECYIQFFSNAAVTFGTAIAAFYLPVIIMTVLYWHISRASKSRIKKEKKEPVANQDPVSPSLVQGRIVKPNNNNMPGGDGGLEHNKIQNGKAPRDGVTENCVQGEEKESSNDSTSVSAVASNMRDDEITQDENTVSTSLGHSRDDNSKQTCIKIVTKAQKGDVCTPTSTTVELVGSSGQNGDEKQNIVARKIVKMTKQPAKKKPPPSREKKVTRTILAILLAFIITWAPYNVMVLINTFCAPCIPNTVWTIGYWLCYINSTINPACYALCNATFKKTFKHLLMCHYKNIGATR

[7] = molecular target: T7, Muscarinic acetylcholine receptor M2 (Rattus norvegicus, UniProt P10980); experiment: Activation of rat muscarinic M2 receptor expressed in CHO cells co-expressing chimeric Gqi5 protein assessed as potentiation of acetylcholine-induced intracellular Ca2+ mobilization; type: functional, cell-based; how it was run: as §1
T7 sequence (P10980 whole entry): T6 sequence (whole entry)

[8] = molecular target: T8, Muscarinic acetylcholine receptor M3 (Homo sapiens, UniProt P20309); experiment: Activation of human muscarinic M3 receptor expressed in CHO cells coexpressing Gq protein assessed as potentiation of acetylcholine-induced intracellular Ca2+ mobilization; type: functional, cell-based; how it was run: as §1
Target sequence in this assay (P20309 whole entry): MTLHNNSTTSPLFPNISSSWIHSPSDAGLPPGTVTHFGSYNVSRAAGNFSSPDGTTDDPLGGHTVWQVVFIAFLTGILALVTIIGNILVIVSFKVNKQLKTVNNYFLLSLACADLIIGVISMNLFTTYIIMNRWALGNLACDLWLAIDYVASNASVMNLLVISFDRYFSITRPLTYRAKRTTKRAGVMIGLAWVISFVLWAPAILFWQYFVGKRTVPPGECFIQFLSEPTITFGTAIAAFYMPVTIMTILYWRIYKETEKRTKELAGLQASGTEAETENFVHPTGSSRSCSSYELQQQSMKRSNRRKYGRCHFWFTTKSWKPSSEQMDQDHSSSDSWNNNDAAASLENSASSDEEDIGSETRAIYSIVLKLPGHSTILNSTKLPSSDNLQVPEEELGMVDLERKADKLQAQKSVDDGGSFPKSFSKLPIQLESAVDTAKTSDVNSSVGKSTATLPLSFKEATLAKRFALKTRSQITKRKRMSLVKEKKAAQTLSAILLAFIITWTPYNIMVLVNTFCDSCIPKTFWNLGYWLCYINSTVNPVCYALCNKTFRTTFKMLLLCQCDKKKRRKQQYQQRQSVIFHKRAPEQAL

[9] = molecular target: T8, Muscarinic acetylcholine receptor M3; experiment: Activation of human muscarinic M3 receptor expressed in CHO cells coexpressing Gq protein assessed as potentiation of acetylcholine-induced intracellular Ca2+ mobilization at 30 uM relative to acetylcholine; type: functional, cell-based
Target sequence in this assay (P20309 whole entry, looked up): as the sequence (P20309 whole entry) above

[10] = molecular target: T4, Muscarinic acetylcholine receptor M5 (Homo sapiens); experiment: Inhibition of [3H]NMS binding to human muscarinic M5 receptor expressed in CHO cells coexpressing Gq protein at 30 uM by scintillation counting; type: cell-based

SMILES	%max [1]	EC50 [2]	EC50 [3]	%max [4]	further results
O=C1C(=O)N(Cc2ccccc2C(F)(F)F)c2ccc(F)cc21	47.8%	6.21 µM	4.09 µM	36.1%	
O=C1C(=O)N(Cc2ccc(Br)cc2)c2c(F)cccc21	62.7%	3.99 µM	1.93 µM	51.7%	
COc1cccc(CN2C(=O)C(=O)c3c(Cl)ccc(Cl)c32)c1	13.3%	> 30 µM	7.15 µM	35.1%	
Cc1ccccc1CN1C(=O)C(=O)c2cc(OC(F)(F)F)ccc21	26.2%	> 30 µM	3.28 µM	60%	
O=C1C(=O)N(Cc2ccc(C(F)(F)F)cc2)c2c(F)cccc21	60.9%	5.18 µM	3.26 µM	71.1%	
COc1ccc(CN2C(=O)C(=O)c3ccccc32)cc1	43.6%	> 10 µM	> 30 µM	29.2%	
O=C1C(=O)N(Cc2ccc(C(F)(F)F)cc2)c2ccc(OC(F)(F)F)cc21	25.7%	7.09 µM	1.85 µM	67.2%	
O=C1C(=O)N(Cc2ccc(C(F)(F)F)cc2)c2c(Cl)cccc21	67%	3.2 µM	2.11 µM	70.8%	EC50 ([5]; read-out: EC50): > 10 µM; %max [6]: 55%; EC50 ([7]; read-out: EC50): 2.84 µM; EC50 [8]: 2.22 µM; %max [9]: 78%
O=C1C(=O)N(Cc2ccc(Br)cc2F)c2ccc(OC(F)(F)F)cc21	11.6%	> 30 µM	> 10 µM	36.4%	
O=C1C(=O)N(Cc2ccc(OC(F)(F)F)cc2)c2ccc(OC(F)(F)F)cc21	13.8%	> 30 µM	1.86 µM	58.9%	
O=C1C(=O)N(Cc2ccc(Br)cc2F)c2c(Cl)cccc21			4.66 µM		
O=C1C(=O)N(Cc2ccc(Br)cc2)c2ccccc21	82.4%	6.04 µM	4.08 µM	74.4%	EC50 ([5]; cho): Not Active; inhibition [10]: 50%; EC50 ([7]; cho): Not Active; EC50 [8]: 6.38 µM; %max [9]: 65.5%
COc1cccc(CN2C(=O)C(=O)c3cc(OC(F)(F)F)ccc32)c1	28.6%	> 30 µM	1.7 µM	70.1%	
O=C1C(=O)N(Cc2ccc(C(F)(F)F)cc2)c2ccccc21			3.19 µM		
COc1ccc(CN2C(=O)C(=O)c3cccc(Cl)c32)cc1	49.4%	5.38 µM	3.96 µM	30.3%	
O=C1C(=O)N(Cc2ccccc2C(F)(F)F)c2c(F)cccc21	41.3%	> 30 µM	> 30 µM	30.9%	
O=C1C(=O)N(Cc2ccc(Br)cc2F)c2c(F)cccc21	39.2%			46.3%	
Cc1cccc2c1N(Cc1c(F)cccc1F)C(=O)C2=O	17.3%			14.4%	
Cc1ccc2c(c1)C(=O)C(=O)N2Cc1ccc(C(F)(F)F)cc1	22.9%			35.5%	
COc1ccc(CN2C(=O)C(=O)c3c(Cl)ccc(Cl)c32)cc1	18.6%			11.7%	
O=C1C(=O)N(Cc2ccc(Br)cc2F)c2ccc(Cl)cc21	29.9%			30.4%	
O=C1C(=O)N(Cc2ccccc2Cl)c2ccc(OC(F)(F)F)cc21	12.3%	> 30 µM	4.07 µM	51.9%	
